Numbering of substitutions follows the chain as printed. Names and notes keep the numbering of the source. Each block holds one molecule with its values, some of them ahead of it. Where no end group is shown, it is not given here.
Key:
[1] = system: myosin-X MyTH4–FERM cassette; test: Pull-down with GST-fused C-terminal tail peptides of α- and β-tubulins; type: binding, human; details: 20 mM Tris–HCl (pH 8.0), 50 mM NaCl, 1 mM DTT, 4°C, 30 min
How it was run: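 Purified MyTH4–FERM cassette was mixed with GST-fused α1A-tubulin (399–451) or β2B-tubulin (390–445) tail peptide in 20 mM Tris–HCl pH 8.0, 50 mM NaCl, 1 mM DTT at 4°C for 30 min. Glutathione-Sepharose was then added for 10 min at 4°C, with five washes. Elution used 20 mM glutathione in 50 mM Tris–HCl pH 8.0 with 150 mM NaCl, then SDS–PAGE.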

DCC = test: Co-immunoprecipitation of DCC with myc-tagged myosin-X MyTH4–FERM; type: cell-based; details: HEK293T cells, anti-myc antibody, immunoblot
DCC P3 peptide = test: Pull-down of wild-type and mutated MyTH4–FERM cassettes with GST-DCC P3 peptide; type: binding, human; details: SDS–PAGE
How it was run: (§1)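 Human myosin-X MyTH4–FERM cassette (wild type or site-directed mutants) was expressed in E. coli BL21Star(DE3) at 20°C with 0.1 mM IPTG. It was Ni-NTA purified, then His-tag cleaved with HRV3C, then run over cation exchange and gel filtration. GST bait was human DCC 1390–1447 or β2B-tubulin 390–445. Cassette and bait were mixed with glutathione-Sepharose at 4°C, washed, and eluates resolved by SDS–PAGE.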

[2] = system: C-terminal acidic tail peptide of β2B-tubulin; test: Pull-down of wild-type and mutated MyTH4–FERM cassettes with GST-tubulin tail; type: binding; details: SDS–PAGE
How it was run: as §1

- binding of tubulin C-terminal acidic tail peptides [1]: binds
Molecule: α-tubulin C-terminal acidic tail peptide: GST-fused C-terminal tail peptide of α1A-tubulin (399–451)

- binding of tubulin C-terminal acidic tail peptides [1]: binds
Molecule: β-tubulin C-terminal acidic tail peptide: GST-fused C-terminal acidic tail peptide of β2B-tubulin (390–445) ({GST}-RRKAFLHWYTGEGMDEMEFTEAESNMNDLVSEYQQYQDATADEQGEFEEEEGEDEA; not fully specified)

B1: myc-tagged myosin-X MyTH4–FERM cassette: myc-tagged full-length MyTH4–FERM cassette (residues 1486–2058) (protein)
chain: TRWSSAIQNVTDTKAPIDTPTQQLIQDIKENCLNSDVVEQIYKRNPILRYTHHPLHSPLLPLPYGDINLNLLKDKGYTTLQDEAIKIFNSLQQLESMSDPIPIIQGILQTGHDLRPLRDELYCQLIKQTNKVPHPGSVGNLYSWQILTCLSCTFLPSRGILKYLKFHLKRIREQFPGSEMEKYALFTYESLKKTKCREFVPSRDEIEALIHRQEMTSTVYCHGGGSCKITINSHTTAGEVVEKLIRGLAMEDSRNMFALFEYNGHVDKAIESRTVVADVLAKFEKLAATSEVGDLPWKFYFKLYCFLDTDNVPKDSVEFAFMFEQAHEAVIHGHHPAPEENLQVLAALRLQYLQGDYTLHAAIPPLEEVYSLQRLKARISQSTKTFTPCERLEKRRTSFLEGTLRRSFRTGSVVRQKVEEEQMLDMWIKEEVSSARASIIDKWRKFQGMNQEQAMAKYMALIKEWPGYGSTLFDVECKEGGFPQELWLGVSADAVSVYKRGEGRPLEVFQYEHILSFGAPLANTYKIVVDERELLFETSEVVDVAKLMKAYISMIVKKRYSTTRSASSQGSSR
modifications: left off: myc, end not stated, kept
- co-immunoprecipitation of DCC (DCC): co-immunoprecipitation of DCC

- binding to DCC P3 peptide (DCC P3 peptide): only weakly affected binding
- binding to DCC P3 peptide (DCC P3 peptide; listed as K1647D/K1650D): only a slight reduction in DCC binding
- binding to β2B-tubulin C-terminal tail peptide [2]: abolished binding
B2: Myo-X (K1647D/K1650D) (protein)
chain: TRWSSAIQNVTDTKAPIDTPTQQLIQDIKENCLNSDVVEQIYKRNPILRYTHHPLHSPLLPLPYGDINLNLLKDKGYTTLQDEAIKIFNSLQQLESMSDPIPIIQGILQTGHDLRPLRDELYCQLIKQTNKVPHPGSVGNLYSWQILTCLSCTFLPSRGILDYLDFHLKRIREQFPGSEMEKYALFTYESLKKTKCREFVPSRDEIEALIHRQEMTSTVYCHGGGSCKITINSHTTAGEVVEKLIRGLAMEDSRNMFALFEYNGHVDKAIESRTVVADVLAKFEKLAATSEVGDLPWKFYFKLYCFLDTDNVPKDSVEFAFMFEQAHEAVIHGHHPAPEENLQVLAALRLQYLQGDYTLHAAIPPLEEVYSLQRLKARISQSTKTFSFRTGSVVRQKVEEEQMLDMWIKEEVSSARASIIDKWRKFQGMNQEQAMAKYMALIKEWPGYGSTLFDVECKEGGFPQELWLGVSADAVSVYKRGEGRPLEVFQYEHILSFGAPLANTYKIVVDERELLFETSEVVDVAKLMKAYISMIVKKRYSTTRSASSQGSSR
modifications: left off: His6, N-terminal, cleaved

- binding to DCC P3 peptide (DCC P3 peptide): abolished the binding
- binding to DCC P3 peptide (DCC P3 peptide; listed as F2002K): abolished DCC binding
- binding to β2B-tubulin C-terminal tail peptide [2]: no effect on tubulin tail binding
- binding to β2B-tubulin C-terminal tail peptide ([2]; listed as F2002K): no effect on binding to the tubulin tail
B3: Myo-X (F2002K) (protein)
chain: B2 chain with D162K, D165K, F497K
modifications: left off: His6, N-terminal, cleaved
